Results reported in publication PMC3319149 (European Journal of Pharmaceutical Sciences, 2012).
“And” between values parts separate entries of the source, which are not always exact repeats. Equal values may be shown once. “Also recorded” adds a separate entry of the source. Read-outs that look alike come from different tables or passages of the source. Marks after values point to notes of the source that are not given here.

Columns and labels:
ASBT [1] = biological target: T1, ASBT (Homo sapiens, UniProt Q12908); assay: Taurocholate uptake inhibition study in ASBT-MDCK monolayers; type: cell-based; details: for Ki: read-out: Ki (μM) ASBT, inhibition of [3H]-taurocholate uptake (2.5 μM cold TCA), 10 min, 37 °C
T1 sequence (Q12908 1-348): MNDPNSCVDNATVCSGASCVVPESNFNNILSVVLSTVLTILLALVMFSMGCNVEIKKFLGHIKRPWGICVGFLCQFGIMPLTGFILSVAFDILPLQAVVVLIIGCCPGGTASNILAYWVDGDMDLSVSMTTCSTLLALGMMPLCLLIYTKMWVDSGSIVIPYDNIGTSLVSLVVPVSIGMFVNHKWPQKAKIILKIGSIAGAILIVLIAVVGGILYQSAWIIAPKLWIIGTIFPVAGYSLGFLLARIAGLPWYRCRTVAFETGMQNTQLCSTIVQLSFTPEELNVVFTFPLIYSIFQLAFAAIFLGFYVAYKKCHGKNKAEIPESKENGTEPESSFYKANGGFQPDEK

NTCP [2] = biological target: T2, NTCP (Homo sapiens, UniProt Q14973); assay: Taurocholate uptake inhibition study in NTCP-HEK monolayers; type: cell-based
T2 sequence (Q14973 1-349): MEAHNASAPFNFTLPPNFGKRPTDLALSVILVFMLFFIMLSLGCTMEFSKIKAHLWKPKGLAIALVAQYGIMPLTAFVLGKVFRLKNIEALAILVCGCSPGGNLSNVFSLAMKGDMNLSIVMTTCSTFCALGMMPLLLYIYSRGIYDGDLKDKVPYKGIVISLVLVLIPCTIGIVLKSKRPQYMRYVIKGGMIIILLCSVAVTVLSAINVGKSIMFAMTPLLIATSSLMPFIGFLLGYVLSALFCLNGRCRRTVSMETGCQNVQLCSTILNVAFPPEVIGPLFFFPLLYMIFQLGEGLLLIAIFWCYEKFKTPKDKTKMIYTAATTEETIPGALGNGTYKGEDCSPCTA

ASBT [3] = biological target: T1, ASBT; assay: Assessment of inhibition type; type: cell-based; details: inhibitor 152 μM (I/Ki = 10), taurocholate 1–200 μM
NTCP [4] = biological target: T2, NTCP; assay: Assessment of inhibition type; type: cell-based; details: inhibitor 118 μM (I/Ki = 10), taurocholate 1–200 μM
ASBT-MDCK monolayers [5] = assay: Passive permeability from uptake in sodium-free buffer, ASBT-MDCK monolayers; type: in vitro ADME
NTCP-HEK monolayers = assay: Passive permeability from uptake in sodium-free buffer, NTCP-HEK monolayers; type: in vitro ADME
ASBT [6] = biological target: T1, ASBT; assay: Uptake study in ASBT-MDCK monolayers; type: cell-based
NTCP [7] = biological target: T2, NTCP; assay: Uptake study in NTCP-HEK monolayers; type: cell-based
Outline: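 Stably transfected NTCP-HEK cells (hygromycin selection) were seeded at 2.5 × 10⁵/well on poly-D-lysine plates, cultured two days and washed with HBSS. Analogue was given at 1 to 250 μM in HBSS or sodium-free buffer (NaCl replaced by tetraethylammonium chloride). Read-out was acetonitrile lysis then LC/MS. Kinetics were fitted by nonlinear regression (eqns 2, 3). Jmax was normalized to same-occasion taurocholate Jmax. Highest distinguishable Kt = (Jmax/2)/Pp.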

ASBT [8] = biological target: T1, ASBT; details: read-out: Ki (μM) ASBT; ASBT-MDCK; ref Balakrishnan et al., 2006b; cited from earlier work
ASBT-MDCK monolayers [9] = details: passive permeability, ref Balakrishnan et al., 2006b; cited from earlier work
[10] = read-out: Ki (μM) NTCP, inhibition of [3H]-taurocholate uptake (2.5 μM cold taurocholate), NTCP-HEK monolayers, 5 min, 37 °C
[11] = passive permeability, sodium-free buffer, NTCP-HEK
[12] = Ki (μM) NTCP, inhibition of [3H]-taurocholate uptake (2.5 μM cold taurocholate), NTCP-HEK monolayers, 5 min, 37 °C
[13] = read-out: NTCP inhibitor class (strong / moderate / weak), class by Ki, NTCP-HEK

Structure (SMILES): C[C@H](CCC(=O)NCC(=O)O)[C@H]1CC[C@H]2[C@@H]3[C@@H](OC(=O)c4cccnc4)C[C@@H]4C[C@H](O)CC[C@]4(C)[C@H]3CC[C@]12C [Compound 8, 7-nicotinoyl glycoursodeoxycholate]
- Ki (ASBT [1]): 15.2 ± 0.8 µM
- Ki (NTCP [2]; [10]): 11.8 ± 2.1 µM
- type of inhibition of ASBT (best fitting model) (ASBT [3]): competitive inhibitor; also recorded: competitive model was the best fitting model
- type of inhibition of NTCP (best fitting model) (NTCP [4]): competitive inhibitor; also recorded: competitive model was the best fitting model
- ASBT Pp*10^6 (cm/s) (ASBT-MDCK monolayers [5]; passive permeability, sodium-free buffer, ASBT-MDCK): 0.95±0.05 ×10^−6 cm/s
- NTCP Pp*10^6 (cm/s) (NTCP-HEK monolayers; [11]): 7.26±0.45 ×10^−6 cm/s

Structure (SMILES): C[C@H](CCC(=O)O)[C@H]1CC[C@H]2[C@@H]3C(=O)C[C@@H]4CC(=O)CC[C@]4(C)[C@H]3CC(=O)[C@]12C [Compound 13, dehydrocholic acid]
- Ki (μM) ASBT (ASBT [1]; inhibition of [3H]-taurocholate uptake (2.5 μM cold TCA), 10 min, 37 °C): did not inhibit; also recorded: did not show any ASBT inhibition; also recorded: No inhibition
- Ki (NTCP [2]; [12]): 355 ± 59 µM
- Ki (NTCP [2]; NTCP inhibitor class (strong / moderate / weak), class by Ki, NTCP-HEK): > 100 µM
- NTCP inhibitor class (strong / moderate / weak) (NTCP [2]; class by Ki, NTCP-HEK): weakly

Structure (SMILES): C[C@H](CCC(=O)NCC(=O)O)[C@H]1CC[C@H]2[C@@H]3[C@H](O)C[C@H]4C[C@H](OC(=O)c5cccnc5)CC[C@]4(C)[C@H]3CC[C@]12C [Compound 10, 3-nicotinoyl glycochenodeoxycholate]
- Ki (ASBT [1]): 6.45 ± 0.66 µM
- Ki (NTCP [2]; [10]): 5.38 ± 0.44 µM
- Ki (NTCP [2]; [13]): < 25 µM
- ASBT Norm Jmax (ASBT [6]; Jmax normalized to taurocholate Jmax of the same occasion, ASBT-MDCK): 2.11 and 2.1
- Jmax ASBT (ASBT [6]; not normalized, ASBT-MDCK): 0.000242 nmol/s/cm^2
- ASBT Kt (ASBT [6]; uptake into ASBT-MDCK monolayers, 10 min): 8.49 µM and 8.49 ± 1.34 µM
- NTCP Norm Jmax (NTCP [7]; Jmax normalized to taurocholate Jmax of the same occasion, NTCP-HEK): 1.48
- Jmax NTCP (NTCP [7]; not normalized, NTCP-HEK): 0.00298 nmol/s/cm^2
- NTCP Kt (NTCP [7]; uptake into NTCP-HEK monolayers): 16.3 µM and 16.3 ± 3.0 µM
- ASBT Pp*10^6 (cm/s) (ASBT-MDCK monolayers [5]; MDCK): 5.62±0.13 ×10^−6 cm/s
- NTCP Pp*10^6 (cm/s) (NTCP-HEK monolayers): 12.7±0.9 ×10^−6 cm/s

Structure (SMILES): C[C@H](CCC(=O)O)[C@H]1CC[C@H]2[C@@H]3[C@H](O)C[C@@H]4C[C@H](O)CC[C@]4(C)[C@H]3CC[C@]12C [CDCA, chenodeoxycholic acid, reference compound]
- Ki (NTCP [2]; [12]): 0.939 ± 0.057 µM
- NTCP Pp*10^6 (cm/s) (NTCP-HEK monolayers; [11]): 60.7±0.5 ×10^−6 cm/s
- Ki (ASBT [8]): 1.94 ± 0.17 µM
- ASBT Pp*10^6 (cm/s) (ASBT-MDCK monolayers [9]): 20.7±0.7 ^a ×10^−6 cm/s

Structure (SMILES): C[C@H](CCC(=O)O)[C@H]1CC[C@H]2[C@@H]3[C@@H](O)C[C@@H]4C[C@H](O)CC[C@]4(C)[C@H]3CC[C@]12C [UDCA, ursodeoxycholic acid, reference compound]
- Ki (NTCP [2]; [12]): 4.9 ± 0.47 µM
- NTCP Pp*10^6 (cm/s) (NTCP-HEK monolayers; [11]): 27.2±0.8 ×10^−6 cm/s
- Ki (ASBT [8]): 22.6 ± 3 µM
- ASBT Pp*10^6 (cm/s) (ASBT-MDCK monolayers [9]): 21.2±0.9 ^a ×10^−6 cm/s

Structure (SMILES): COC(=O)CC[C@@H](C)[C@H]1CC[C@H]2[C@@H]3[C@@H](O)C[C@@H]4C[C@H](O)CC[C@]4(C)[C@H]3CC[C@]12C [Compound 16, methyl ursodeoxycholate]
- Ki (ASBT [1]): 29.8 ± 5.1 µM
- Ki (NTCP [2]; [10]): 1.22 ± 0.1 µM

Structure (SMILES): C[C@H](CCC(=O)O)[C@H]1CC[C@H]2[C@@H]3[C@@H](OC(=O)c4ccc(F)cc4)C[C@@H]4C[C@H](O)CC[C@]4(C)[C@H]3CC[C@]12C [Compound 3, 7-(4-fluorobenzoyloxy) ursodeoxycholate]
- Ki (ASBT [1]): 10.3 ± 1.1 µM
- Ki (NTCP [2]; [10]): 183 ± 32 µM
- Ki (NTCP [2]; [13]): > 100 µM

Structure (SMILES): C[C@H](CCC(=O)NCCS(=O)(=O)O)[C@H]1CC[C@H]2[C@@H]3[C@H](O)C[C@@H]4C[C@H](O)CC[C@]4(C)[C@H]3C[C@H](O)[C@]12C [taurocholate, Taurocholic acid, reference compound]
- taurocholate Kt NTCP (NTCP [7]; value Kt was set to in regression): 5.31 µM
